According to ChEMBL document CHEMBL4619779, “Tideglusib and Its Analogues As Inhibitors of Staphylococcus aureus SrtA” (J Med Chem, 2020):
Converted amounts (≈) assume the structure as drawn. The source made the active and inactive calls. The calls are words filed in the database; no cut-off is given here.

Experiments:
Staphylococcus aureus [1] = assay: Antibacterial activity against Staphylococcus aureus subsp. aureus str. Newman assessed as reduction in bacterial growth incubated for 24 hrs; type: functional
Summary of the method: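 Overnight culture diluted 1:1000 in TSB, grown to A600 0.6-0.8, then diluted 1:400 in TSB. Aliquots incubated with the compound at a range of concentrations. A600 read every 1 hr for 24 hr to build growth curves. Technical triplicates per point; three independent experiments.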

Sortase A [2] = biological target: T1, Sortase A (Staphylococcus aureus, UniProt Q9S446, DELTAN24); assay: Inhibition of Staphylococcus aureus SrtA delta N24 mutant expressed in Escherichia coli BL21 (DE3) assessed as reduction in IsdA (64 to 323 residues) transpeptidation incubated for 20 mins by SDS-PAGE analysis
Summary of the method: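 His-tagged SrtAΔN24 (100 µg) was preincubated 20 min at rt with compound (1–25 µM) in 50 mM Tris-HCl pH 7.5, 150 mM NaCl, 5 mM CaCl2. IsdA64-323 (150 µg) and 3 mM Gly3 were then added for 1.5 hr at 37 °C. […] Three independent experiments.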

Sortase A [3] = biological target: T1, Sortase A; assay: Inhibition of Staphylococcus aureus SrtA delta N24 mutant expressed in Escherichia coli BL21 (DE3) using Abz-LPATG-Dnp substrate incubated for 20 mins by FRET-based assay
Summary of the method: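 His-tagged SrtAΔN24 (1 µM) was preincubated 20 min at rt with compound (0.2–100 µM) in 50 mM Tris-HCl pH 7.5, 150 mM NaCl, 5 mM CaCl2. Abz-LPATG-Dnp was added at 10 µM and fluorescence (ex 309 / em 420 nm) was read each minute for 20 min. IC50 came from a sigmoidal fit. Technical triplicates, three independent experiments.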

[4] = test system: Sortase A (Staphylococcus aureus), Q9S446 [UNDEFINED MUTATION]; assay: Inhibition of Staphylococcus aureus SrtA delta N24 mutant expressed in Escherichia coli BL21 (DE3) using Abz-LPATG-Dnp substrate incubated for 20 mins in presence of 0.01% v/v Triton X-100 by FRET-based assay
[5] = Solubility in PBS in presence of 1% DMSO by LC/MS analysis; type: physicochemical; details: PBS with 1% DMSO
[6] = test system: Sortase A (Staphylococcus aureus), Q9S446 [UNDEFINED MUTATION]; assay: Covalent binding affinity to Staphylococcus aureus SrtA delta N24 mutant assessed as induction of m/z shift incubated for 12 hrs by ESI-LC/MS analysis
Summary of the method: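 His-tagged SrtAΔN24 preincubated 12 hr with or without a 10-fold excess of compound. Diluted in 50% acetonitrile / 0.2% formic acid, run on a C8 column with a 10–90% acetonitrile gradient over 11 min, then ESI-TOF MS. MTSET served as the covalent reference.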

[7] = test system: Sortase A (Staphylococcus aureus), Q9S446 [UNDEFINED MUTATION]; assay: Inhibition of SrtA delta N24 mutant in Staphylococcus aureus subsp. aureus str. Newman reduction in abundance of anchored SpA by FITC-labeled human IgG fluorescence based assay
Summary of the method: (§1)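 Newman wild type and ΔsrtA were diluted 1:1000 in TSB and grown at 37 °C with inhibitor until A600 reached 1.0. Cells were PBS-washed, labelled with FITC-human IgG for 30 min at rt, and washed again before fluorescence was read. Triplicate wells, three independent experiments, unpaired two-tailed t-test.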

[8] = test system: Sortase A (Staphylococcus aureus), Q9S446 [UNDEFINED MUTATION]; assay: Binding affinity to Staphylococcus aureus SrtA delta N24 mutant expressed in Escherichia coli BL21 (DE3 assessed as attenuation of NMR signals by CPMG-NMR analysis
Summary of the method: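 NMR titration in 20 mM sodium phosphate pH 7.4, 100 mM NaCl, 2% DMSO, at 25 °C on a 600 MHz spectrometer with a cryoprobe.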

[9] = test system: Sortase A (Staphylococcus aureus), Q9S446 [UNDEFINED MUTATION]; assay: Reversible inhibition of Staphylococcus aureus SrtA delta N24 mutant expressed in Escherichia coli BL21 (DE3) assessed as reduction in IsdA (64 to 323 residues) transpeptidation incubated for 20 mins followed by 10 fold compound dilution by SDS-PAGE analysis
[10] = test system: Sortase A (Staphylococcus aureus), Q9S446 [UNDEFINED MUTATION]; assay: Effect on structural folding of Staphylococcus aureus SrtA delta N24 mutant expressed in Escherichia coli BL21 (DE3 assessed as induction of gross structural perturbations by CD spectroscopy
Summary of the method: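 SrtAΔN24 at 10 µM was incubated with compound dissolved in methanol, and CD spectra were recorded. Two independent experiments.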

Staphylococcus aureus [11] = assay: Antibiofilm activity against Staphylococcus aureus subsp. aureus str. Newman assessed as reduction in biofilm biomass at 25 to 100 uM incubated for 18 hrs by Crystal violet staining assay; type: functional, organism-based
Summary of the method: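 Overnight culture diluted 1:100 in TSB, plated in quadruplicate with inhibitor, and held static at 37 °C for 18 hr. Wells rinsed with PBS, and the dried, fixed biofilm stained with 0.1% crystal violet for 15 min. Stain dissolved in 30% acetic acid and absorbance read at 595 nm. Three independent experiments.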

[12] = test system: Sortase A (Staphylococcus aureus), Q9S446 [UNDEFINED MUTATION]; assay: Time dependent inhibition of Staphylococcus aureus SrtA delta N24 mutant expressed in Escherichia coli BL21 (DE3) assessed as reduction in IsdA (64 to 323 residues) transpeptidation by SDS-PAGE analysis
[13] = test system: Sortase A (Staphylococcus aureus), Q9S446 [UNDEFINED MUTATION]; assay: Inhibition of SrtA delta N24 mutant in Staphylococcus aureus subsp. aureus str. Newman reduction in abundance of anchored SpA at 100 uM by FITC-labeled human IgG fluorescence based assay; summary of the method: as §1
[14] = test system: Sortase A (Staphylococcus aureus), Q9S446 [UNDEFINED MUTATION]; assay: Inhibition of SrtA delta N24 mutant in Staphylococcus aureus subsp. aureus str. Newman reduction in abundance of anchored SpA by Western blot analysis
Summary of the method: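 Newman was diluted 1:1000 and grown at 37 °C with inhibitor to A600 3.0. Cells were PBS-washed and digested with lysozyme for 30 min at 37 °C. Protoplasts were removed and the supernatant (cell wall fraction) was separated by SDS-PAGE and immunoblotted for SpA, with ClpP as the loading control. Three independent experiments.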

[15] = test system: Sortase A (Staphylococcus aureus), Q9S446 [UNDEFINED MUTATION]; assay: Covalent inhibition of Staphylococcus aureus SrtA delta N24 mutant expressed in Escherichia coli BL21 (DE3) assessed as reduction in IsdA (64 to 323 residues) transpeptidation incubated for 20 mins followed by 10 fold compound dilution by SDS-PAGE analysis

Row | Compound | MIC (Staphylococcus aureus [1]) [µg/mL] | IC50 (Sortase A [2]) [µM] | IC50 (Sortase A [3]) [µM] | other results
1 | CCCCn1sc(=O)n(CCCC)c1=O | 3.1 (≈ 13.5 µM) | > 50 | 43.9 | –
2 | Cc1noc(C)c1-n1sc(=O)n(Cc2ccccc2)c1=O | > 100 | 4.6 | 0.8 | inhibition [4]: Active; solubility [5]: 144 µg/mL; Activity [6]: inactive; inhibition [7]: Dose-dependent effect; Activity [8]: Dose-dependent effect; inhibition [9]: Active; Activity [10]: inactive; Activity (Staphylococcus aureus [11]): Active; TDI [12]: inactive
3 | O=c1sn(-c2cccc3ccccc23)c(=O)n1Cc1ccccc1O | > 100 | 32.2 | 1.3 | –
4 | CCn1sc(=O)n(Cc2ccc(C)cc2)c1=O | 6.2 (≈ 24.8 µM) | > 50 | 16.7 | –
5 | CCCCn1c(=O)sn(-c2c(C)noc2C)c1=O | > 100 | 4.1 | 1.1 | –
6 | O=c1sn(CCc2ccccc2)c(=O)n1C1CCCCC1 | 12.5 (≈ 41.1 µM) | > 50 | > 100 | –
7 | O=c1sn(-c2cccc3c2CCCC3)c(=O)n1Cc1ccccc1 | 50 (≈ 148 µM) | 31.9 | 6 | –
8 | O=c1sn(Cc2ccccc2)c(=O)n1CCCl | 25 (≈ 92.3 µM) | 16.7 | 2 | –
9 | CCCNC1=C(c2ccccc2)C(=O)C2C(/C=C/S(=O)(=O)c3ccccc3)=CC=CC2C1=O (centres undefined) | – | – | – | inhibition [13]: inactive
10 | O=c1sn(-c2cccc3ccccc23)c(=O)n1Cc1cccc(O)c1 | > 100 | 9.2 | 1.6 | –
11 | O=c1sn(-c2cccc3c2CCC3)c(=O)n1Cc1ccccc1 | > 100 | 45.6 | 4.4 | –
12 | Cc1noc(C)c1-n1sc(=O)n(C(C)C)c1=O | > 100 | > 50 | 12.6 | –
13 | O=c1sn(-c2cccc3ccccc23)c(=O)n1Cc1ccc(O)cc1 | 100 (≈ 285 µM) | 4.7 | 2.6 | –
14 | O=c1sn(-c2cccc3ccccc23)c(=O)n1Cc1ccc(Cl)c(Cl)c1 | 50 (≈ 124 µM) | 14.4 | 0.9 | –
15 | Cc1noc(C)c1-n1sc(=O)n(Cc2ccc(Cl)cc2)c1=O | > 100 | 4.1 | 1 | –
16 | CC(C)n1c(=O)sn(CCc2ccccc2)c1=O | 25 (≈ 94.6 µM) | > 50 | > 100 | –
17 | CCn1c(=O)sn(-c2cccc3ccccc23)c1=O | > 100 | 8.2 | 0.7 | –
18 | Cc1noc(C)c1-n1sc(=O)n(Cc2ccccc2Cl)c1=O | > 100 | 3.7 | 0.6 | –
19 | O=c1sn(Cc2ccccc2)c(=O)n1Cc1ccccc1 | 12.5 (≈ 41.9 µM) | 12.9 | 7 | –
20 | Cn1c(=O)sn(-c2cccc3ccccc23)c1=O | 100 (≈ 387 µM) | 8 | 0.8 | –
21 | O=c1sn(-c2cccc3ccccc23)c(=O)n1Cc1ccc(F)cc1 | 100 (≈ 284 µM) | 5.9 | 4.1 | –

Row | Compound | MIC (Staphylococcus aureus [1]) [µg/mL] | IC50 (Sortase A [2]) [µM] | IC50 (Sortase A [3]) [µM] | other results
22 | CCn1sc(=O)n(Cc2ccc(Cl)cc2)c1=O | 6.2 (≈ 22.9 µM) | > 50 | 8.7 | –
23 | COc1ccc(Cn2c(=O)sn(-c3c(C)noc3C)c2=O)cc1 | > 100 | 5 | 1.2 | –
24 | O=c1sn(-c2cccc3ccccc23)c(=O)n1CCc1ccccc1 | > 100 | 27.5 | 0.6 | –
25 | CCCCn1c(=O)sn(Cc2ccccc2)c1=O | 6.2 (≈ 23.5 µM) | 21.2 | 8.4 | –
26 | Cc1ccc(Cn2c(=O)sn(-c3c(C)noc3C)c2=O)cc1 | > 100 | 4.7 | 1.1 | –
27 | Cn1c(=O)sn(Cc2ccccc2)c1=O | 12.5 (≈ 56.2 µM) | 23.6 | 3.5 | –
28 | C[N+](C)(C)CCSS(C)(=O)=O | – | – | – | inhibition [14]: Active; Activity [6]: 120 Da; inhibition [7]: Active; inhibition [15]: Active
29 | CCCCn1c(=O)sn(-c2cccc3ccccc23)c1=O | 100 (≈ 333 µM) | 12.6 | 0.9 | –
30 | O=c1sn(Cc2ccccc2)c(=O)n1Cc1ccc(Cl)c(Cl)c1 | 12.5 (≈ 34 µM) | 19.7 | 2.9 | –
31 | CCn1sc(=O)n(CCc2ccccc2)c1=O | 6.2 (≈ 24.8 µM) | > 50 | 16.3 | –
32 | Cc1noc(C)c1-n1sc(=O)n(Cc2ccc(Cl)c(Cl)c2)c1=O | > 100 | 3.4 | 0.9 | –
33 | CC(C)n1c(=O)sn(Cc2ccccc2)c1=O | 6.2 (≈ 24.8 µM) | > 50 | > 100 | –
34 | O=c1sn(C2CCCC2)c(=O)n1C1CCCCC1 | 6.2 (≈ 23.1 µM) | > 50 | 10.2 | –
35 | O=c1sn(Cc2ccccc2)c(=O)n1Cc1ccccc1Cl | 12.5 (≈ 37.6 µM) | 28 | 3.4 | –
36 | Cc1ccc(Cn2c(=O)sn(Cc3ccccc3)c2=O)cc1 | 12.5 (≈ 40 µM) | 35.7 | 5.1 | –
37 | O=c1sn(Cc2ccccc2)c(=O)n1-c1cccc(F)c1 | 12.5 (≈ 41.3 µM) | > 50 | > 100 | –
38 | O=c1sn(-c2cccc3c2OCO3)c(=O)n1Cc1ccccc1 | > 100 | 4.7 | 3.4 | –
39 | CCn1c(=O)sn(-c2c(C)noc2C)c1=O | > 100 | 6.3 | 1.5 | –
40 | O=c1sn(CCc2ccccc2)c(=O)n1Cc1ccccc1 | 12.5 (≈ 40 µM) | 42.7 | 10.1 | –
41 | O=c1sn(-c2cccc3ccccc23)c(=O)n1Cc1ccc(Cl)cc1 | 100 (≈ 271 µM) | 23.1 | 0.7 | –
42 | Cc1ccc(Cn2c(=O)sn(-c3cccc4ccccc34)c2=O)cc1 | 100 (≈ 287 µM) | 12.6 | 1.2 | –
